Reference: PubChem BioAssay AID624095 (The Scripps Research Institute Molecular Screening Center, 2012)
Active and inactive are the calls of the source.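 How the source made its calls: active means MIC at a fourfold reduction of 10 µM or lower; inactive means MIC at a fourfold reduction above 10 µM.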

System: IMP-1 P. aeruginosa KN20 growth with imipenem, OD600
Assay: growth inhibition synergy, KN20 P. aeruginosa with imipenem – strain KN20, clinical isolate, powder samples, VIM-2 MBL inhibitor project, late-stage follow-up (AID 624095)
Settings: not given
Summary of the method: (§1)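 Assay system: log-phase bacteria. Read-out basis: MIC per CLSI. Doses: compound two-fold series in checkerboard. Medium: Mueller-Hinton broth with adjusted cations (CAMHB). Signal: turbidity measured by optical absorbance. Timing: ≥18 h aerobic incubation at 37 °C. Reagent: imipenem in two-fold serial dilutions, orthogonal to compound.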
With `CN1CCN(NC(=O)CN2C(=O)/C(=C/c3c(C(F)(F)F)ccc(Cl)c3Cl)SC2=S)CC1` the MIC was > 50 µM (inactive). With `O=C(CN1C(=O)/C(=C/c2c(Cl)cccc2Cl)SC1=S)NN1CCN(Cc2ccccc2)CC1` the MIC was > 50 µM (inactive). In the case of `O=C(CN1C(=O)/C(=C/c2c(Cl)cccc2Cl)SC1=S)NN1CCNCC1`, the MIC is reported as > 50 µM (inactive). For `CC(=O)N1CCN(NC(=O)CN2C(=O)/C(=C/c3c(Cl)cccc3Cl)SC2=S)CC1`, the MIC was > 50 µM (inactive). In the case of `CN1CCN(C(=O)CN2C(=O)/C(=C/c3c(Cl)ccc(Cl)c3Cl)SC2=S)CC1`, the MIC is reported as > 50 µM (inactive). In the case of `O=C(CN1C(=O)/C(=C/c2c(Cl)ccc(Cl)c2Cl)SC1=S)NN1CCCCC1`, the MIC is reported as > 50 µM (inactive). In the case of `O=C(CN1C(=O)/C(=C/c2c(Cl)ccc(Cl)c2Cl)SC1=S)NN1CCNCC1`, the MIC is reported as > 50 µM (inactive). With `CN1CCN(NC(=O)CN2C(=O)/C(=C/c3c(Cl)cccc3Cl)SC2=S)CC1` the MIC was > 100 µM (inactive). In the case of `O=C(O)CN1C(=O)/C(=C/c2c(F)cccc2C(F)(F)F)SC1=S`, the MIC is reported as > 50 µM (inactive). For `CN1CCN(NC(=O)CN2C(=O)/C(=C/c3c(Cl)ccc(C(F)(F)F)c3Cl)SC2=S)CC1`, the MIC was > 50 µM (inactive). In the case of `O=C(O)CN1C(=O)/C(=C/c2c(Cl)cccc2Cl)SC1=S`, the MIC is reported as > 100 µM (inactive). For `CCN(CC)OC(=O)CN1C(=O)/C(=C/c2c(Cl)cccc2Cl)SC1=S`, the MIC was > 100 µM (inactive). For `O=C(CN1C(=O)/C(=C/c2c(Cl)ccc(Cl)c2Cl)SC1=S)NCc1ccccn1`, the MIC was > 50 µM (inactive). In the case of `O=C(CN1C(=O)/C(=C/c2c(Cl)cccc2Cl)SC1=S)NCc1ccccn1`, the MIC is reported as > 100 µM (inactive). With `CC(C)(C)OC(=O)N1CCN(NC(=O)CN2C(=O)/C(=C/c3c(Cl)cccc3Cl)SC2=S)CC1` the MIC was > 100 µM (inactive). In the case of `CN1CCN(NC(=O)CN2C(=O)/C(=C/c3c(Cl)ccc(Cl)c3Cl)SC2=S)CC1`, the MIC is reported as > 50 µM (inactive). For `O=C(CN1C(=O)/C(=C/c2c(Cl)cccc2Cl)SC1=S)NN1CCCCC1`, the MIC was > 100 µM (inactive). For `CC(C)(C)OC(=O)N1CCN(NC(=O)CN2C(=O)/C(=C/c3c(Cl)ccc(Cl)c3Cl)SC2=S)CC1`, the MIC was > 50 µM (inactive). For `CN1CCN(NC(=O)CN2C(=O)/C(=C/c3c(F)cccc3Cl)SC2=S)CC1`, the MIC was > 50 µM (inactive). For `O=C(CN1C(=O)/C(=C/c2c(Cl)cccc2Cl)SC1=S)NN1CCN(C(=O)c2ccccc2)CC1`, the MIC was > 50 µM (inactive). With `CN1CCN(NC(=O)CN2C(=O)/C(=C/c3c(F)cccc3C(F)(F)F)SC2=S)CC1` the MIC was > 50 µM (inactive). For `CC(C)N1CCN(NC(=O)CN2C(=O)/C(=C/c3c(Cl)cccc3Cl)SC2=S)CC1`, the MIC was > 50 µM (inactive).

System: not listed separately
Assay: as above
Settings: IMP-1 P. aeruginosa KN20 growth with imipenem, OD600; measured here: max imipenem fold potentiation; stronger effect = higher value
Summary of the method: as §1
`CN1CCN(NC(=O)CN2C(=O)/C(=C/c3c(Cl)ccc(C(F)(F)F)c3Cl)SC2=S)CC1` showed a fold potentiation of 2. Work on `CN1CCN(NC(=O)CN2C(=O)/C(=C/c3c(Cl)ccc(Cl)c3Cl)SC2=S)CC1` yielded a fold potentiation of 2. `CN1CCN(NC(=O)CN2C(=O)/C(=C/c3c(F)cccc3Cl)SC2=S)CC1` showed a fold potentiation of 2.
